JMJD2C inh – inhibitors of GASC-1 histone demethylase, primary screen, biochemical, fluorescence, DELFIA europium; Lysine-specific demethylase 4C (Homo sapiens), Q9H3R0; GST-JMJD2C(1-420) H3K9me3 demethylation; inhibition, % at 2.35 µM; 330,000 tested, 0.069% active; AID 2099, 2009;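 active = more than half of a compound's replicate wells show inhibition beyond 50%, single wells judged on their own value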;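 note: signal counts dimethyl H3K9 product captured on neutravidin plate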
NR2E3 ag-1 – NR2E3 agonists in two-hybrid cells, primary screen, cell-based, luminescence, CHO-S, Gal4-NCOR/VP16-NR2E3 | 360,000 tested, 0.35% active | luciferase | Photoreceptor-specific nuclear receptor (Homo sapiens), Q9Y5X4 | inhibition of corepressor binding, % at 3.98 µM;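 active = inhibition above the mean of all tested compounds plus 3 SD, cut at about 70% in these data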;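 note: higher means lower luciferase signal from less NR2E3 corepressor binding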
NR2E3 ag-2 – inhibitors of NR2E3-RetCOR corepressor binding, primary screen, NR2E3 agonist project, biochemical, TR-FRET, GST-NR2E3, biotin-RetCOR; 320,000 tested, 0.12% active; 1536-well; AID 2300, 2010; Photoreceptor-specific nuclear receptor (Homo sapiens), Q9Y5X4; inhibition of corepressor binding, % at 4.78 µM;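 active = percent inhibition above the cutoff of mean plus 3 SD of all tested compounds, set per screening campaign, cut at about 20% in these data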
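System: GST-NR2E3 and biotin-RetCOR proteins; probe or stimulus: 7 nM biotin-RetCOR; doses: compound at 4.8 µM, single dose; schedule: Compound–protein incubation for 5 h at 4 °C; detection: time-resolved FRET; read-out: percent inhibition; controls: biotin wells as high control, 0.6% DMSO wells as low control; format: 1536-well plates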
proKLK7 act – proKLK7 zymogen activators, primary screen, biochemical, fluorescence intensity | Kallikrein-7 (Homo sapiens), P49862 | purified proKLK7, EDANS-DABCYL substrate fluorescence; 100% is mature enzyme control, 0% vehicle | activation, % at 7 µM | 370,000 tested, 0.9% active | AID 652039, 2013;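 active = activation above the mean of all tested compounds plus 3 SD, computed per campaign excluding outliers beyond control limits, cut at about 13% in these data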
Target sequence (P49862 whole entry, looked up): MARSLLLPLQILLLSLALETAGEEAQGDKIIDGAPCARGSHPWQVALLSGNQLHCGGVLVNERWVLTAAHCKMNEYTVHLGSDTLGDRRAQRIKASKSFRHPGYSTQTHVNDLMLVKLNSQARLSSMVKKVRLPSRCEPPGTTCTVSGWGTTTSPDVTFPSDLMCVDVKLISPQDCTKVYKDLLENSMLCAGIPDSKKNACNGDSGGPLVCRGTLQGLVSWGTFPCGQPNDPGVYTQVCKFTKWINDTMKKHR
ADAM17 inh – ADAM17 inhibitors, primary screen, biochemical, QFRET; 370,000 tested, 0.83% active; inhibition, % at 6.95 µM; Disintegrin and metalloproteinase domain-containing protein 17 (Homo sapiens), P78536; recombinant ADAM17, EDANS/DABCYL FRET peptide cleavage; AID 720648, 2013;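 active = inhibition above the mean of compounds lying between control limits plus 3 SD, set per campaign, cut at about 8.5% in these data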
ADAM10 inh – human ADAM10 inhibitors, primary screen, biochemical, QFRET, HTS; recombinant ADAM10, EDANS/DABCYL FRET peptide cleavage, 3 h; 370,000 tested, 0.62% active; AID 720582, 2013; Disintegrin and metalloproteinase domain-containing protein 10 (Homo sapiens), O14672; inhibition, % at 7 µM;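 active = inhibition above a per-campaign cutoff equal to the mean of compounds falling between control-based bounds plus 3 SD, cut at about 20% in these data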
KLK7 act conf – proKLK7 zymogen activators, confirmation, biochemical, fluorescence intensity, triplicate | AID 686949, 2013 | purified proKLK7, EDANS-DABCYL substrate fluorescence; scaled: vehicle 0, mature enzyme 100 | shares compounds with proKLK7 act | activation, % at 7 µM | 3,200 tested, 68% active;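 active = activation, as change over the incubation, above the mean of all tested compounds plus 3 SD, cut at about 13% in these data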
EDANS-DABCYL int – EDANS-DABCYL substrate optical interference, artefact control for kallikrein-7 zymogen activator project, biochemical, fluorescence intensity, high throughput | no enzyme, 4 h; solvent 0%, active enzyme control 100% | activation, % at 7 µM | shares compounds with proKLK7 act | 3,200 tested, 80% active;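 active = activation above the all-compound mean plus 3 SD, ignoring values outside control-based bounds, cut at about 4.8% in these data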;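 note: value is the 4 h activation minus the activation read at time zero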
EDANS interf – counter-screen for kallikrein-7 activators: EDANS-DABCYL interference, dose response; shares compounds with proKLK7 act; EDANS-DABCYL peptide fluorescence interference, no enzyme; EC50, µM; 250 tested, 20% active;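 active = compounds that raise the fluorescence signal in this interference counterscreen, with EC50 at or below 10 µM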;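 note: intact quenched peptide substrate alone read at 355 nm excitation and 520 nm emission; signal is fluorescence gain from T0 to T4 after four hours at room temperature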
Numbers stand for hits; . = inactive; / = not tested or not shown. Most compounds without a hit are left out; they make up all but 2.5% or so of the library.

SMILES | JMJD2C inh | NR2E3 ag-1 | NR2E3 ag-2 | proKLK7 act | ADAM17 inh | ADAM10 inh | KLK7 act conf | EDANS-DABCYL int | others
OC[C@@H]1CN(Cc2ccc3c(c2)OCO3)C[C@H](n2cnc3c(NC4CCCC4)ncnc32)O1 | / | . | / | . | . | . | / | /
COc1ccc(/C=C(/CC(=O)Nc2ccccc2)c2nc3ccccc3s2)cc1 | . | . | . | . | . | . | / | /
O=C1/C(=C/c2ccc(O)c(O)c2)Oc2cc(O)ccc21 | / | . | . | 45 | . | . | 109 | 118
NCc1ccccc1CS(=O)(=O)N1CCOCC1 | . | . | / | . | . | . | / | /
c1ccc(-c2c[nH]c3cccc(C4CCCCC4)c23)cc1 | / | / | / | . | . | . | / | /
O=c1c2cccc3c2c(nn1CN1CCOCC1)-c1ccccc1-3 | . | . | . | / | / | / | / | /
COc1ccccc1C(CNC(=O)c1cc(C)nc2ccccc12)N(C)C (stereo unspecified) | . | . | . | . | . | . | / | /
CCNc1oc(/C=C/c2ccc(OCC)cc2)nc1C#N | . | . | . | . | . | . | / | /
CCOc1ccc(-c2ccc3nnc(SCC(=O)NCC4CCCO4)n3n2)cc1 (stereo unspecified) | . | . | . | . | . | . | / | /
COc1ccccc1C(=O)N/C(=C\c1cn(S(=O)(=O)N(C)C)c2ccccc12)C(=O)N1CCN(C)CC1 | / | . | / | . | . | . | / | /
Cc1ccc(-c2cnc(-c3ccncc3)o2)cc1 | . | . | . | 74 | . | . | 65 | 70
COCCNC(=S)NCCCNc1nc2cc3c(cc2cc1C#N)OCO3 | . | . | . | 25.2 | . | . | 14.4 | 19.0
CCCn1cc(CCC(=O)Nc2ccc(Oc3cccnc3)cc2)c2ccccc21 | / | / | / | . | . | . | / | /
COC(=O)c1c(C)nc2nonc2c1N | . | . | . | 14 | . | . | 47 | 49
O=C1NC[C@H](CCCCN2C[C@H](Cc3ccccc3)N(CCc3ccc(O)cc3)C(=O)C2=O)N(CCc2ccccc2)C1=O | / | . | / | . | . | . | / | /
CCCCNC(=O)CCC(=O)Nc1ccc2nc(N3CCN(C)CC3)cc(C)c2c1 | . | . | . | . | . | . | / | /
COc1cc(C(O)c2nc(-c3ccc(F)c(Cl)c3)cs2)ccc1F (stereo unspecified) | / | . | / | . | . | . | / | /
COc1ccc(OC)c(/C=N/NC2=NS(=O)(=O)c3ccccc32)c1 | . | . | . | 50.7 | . | . | 51.7 | 45.5
C[C@H](NC(=O)c1cc2c(cn1)[nH]c1ccccc12)C(=O)O | . | . | / | 18 | . | . | . | 7.4
Cc1sc(-c2ccncc2)nc1OC(=O)c1ccc(F)cc1F | . | . | . | 14 | . | . | 13 | 11 | EDANS interf=.
